The text below walks through data of ChEMBL document CHEMBL1150072, “Two new bioactive monotetrahydrofuran Annonaceous acetogenins from the bark of Xylopia aromatica” (J Nat Prod, 1994).

≈ marks a conversion by molar mass, not a printed value.

For one series, the system named is HT-29. Description: Cytotoxicity against human HT-29 cells after 7 days by MTT assay. Type of series: functional. As to conditions: HT-29, 168 h, read-out: ED50 (the source's name). The method in brief: (§1)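 Seven-day MTT assay of each compound against the human solid tumour lines A-549 (lung carcinoma), MCF-7 (breast carcinoma) and HT-29 (colon adenocarcinoma), run at a cell culture core laboratory. Adriamycin served as the positive control. Values from separate runs of the cell culture assay were reported apart.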
Background: Tetrazolium assays rely on reduction of a dye to a coloured formazan, in cell work by metabolically active cells.

Another series deals with A549. Description: Cytotoxicity against human A549 cells after 7 days by MTT assay. Type of series: functional. As to conditions: A549, 168 h, read-out: ED50 (the source's name). In short, it runs like this: as §1
The next series deals with MCF7. Put plainly: Cytotoxicity against human MCF7 cells after 7 days by MTT assay. To be noted: MCF7, 168 h, read-out: ED50 (the source's name). Type of series: functional. In short, it runs like this:
as §1

The nature of series [1]: Toxicity in brine shrimp. As to conditions: artemia, in vivo. Type of series: organism-based.

With `COc1cccc2c1C(=O)c1c(O)c3c(c(O)c1C2=O)C[C@@](O)(C(=O)CO)C[C@@H]3O[C@H]1C[C@H](N)[C@H](O)[C@H](C)O1` [DOXORUBICIN], the EC50 in the series on HT-29 stood at 2.7 ng/mL (≈ 0.00497 µM); in the series with A549, 1.1 ng/mL (≈ 0.00202 µM).
As usually defined, the LC50 is the concentration lethal to half of the exposed cells or organisms. The low end stands for greater toxicity, the high end for lower toxicity. Take `CCCCCCCCCC/C=C\CC[C@@H](O)[C@H]1CC[C@H]([C@H](O)CCCCC(O)CCCCC[C@@H](O)CC2=C[C@H](C)OC2=O)O1` (stereo not given in full) [XYLOMATENIN]: the values for the EC50 with HT-29, in the series on A549 and with MCF7 were less than 1 ng/mL, less than 1 ng/mL and 631 ng/mL (≈ 1.01 µM), respectively. In series [1], this compound yielded an LC50 of 770 ng/mL (≈ 1.24 µM).
As to `CCCCCCCCCC/C=C\CC[C@@H](O)[C@H]1CC[C@H]([C@H](O)CCCCCCC(O)CCC[C@@H](O)CC2=C[C@H](C)OC2=O)O1` (stereo not given in full) [XYLOPIEN], the EC50 in the series with HT-29 came out at 7.26 ng/mL (≈ 0.0117 µM); in the series on A549, 3.64 ng/mL (≈ 0.00584 µM); in the series with MCF7, 7.11 ng/mL (≈ 0.0114 µM). In series [1], this compound gave an LC50 of 871 ng/mL (≈ 1.4 µM).
